In ChEMBL document CHEMBL2029240 (ACS Med Chem Lett, 2011):
One block for each compound: values may come before it. Activity calls are given as the source filed them. No cut-off for these calls is given here.

Key:
[1] = molecular target: T1, C-C chemokine receptor type 2 (Homo sapiens, UniProt P41597)
[2] = molecular target: T1, C-C chemokine receptor type 2; assay: Antagonist activity at CCR2 receptor in human whole blood assessed as inhibition of alexa-tagged MCP-induced effect 30 mins by flow cytometry; assay type: functional, tissue-based
[3] = molecular target: T2, Voltage-gated inwardly rectifying potassium channel KCNH2 (Homo sapiens, UniProt Q12809); assay: Displacement of [3H]dofetilide from human ERG
T2 sequence (Q12809 whole entry): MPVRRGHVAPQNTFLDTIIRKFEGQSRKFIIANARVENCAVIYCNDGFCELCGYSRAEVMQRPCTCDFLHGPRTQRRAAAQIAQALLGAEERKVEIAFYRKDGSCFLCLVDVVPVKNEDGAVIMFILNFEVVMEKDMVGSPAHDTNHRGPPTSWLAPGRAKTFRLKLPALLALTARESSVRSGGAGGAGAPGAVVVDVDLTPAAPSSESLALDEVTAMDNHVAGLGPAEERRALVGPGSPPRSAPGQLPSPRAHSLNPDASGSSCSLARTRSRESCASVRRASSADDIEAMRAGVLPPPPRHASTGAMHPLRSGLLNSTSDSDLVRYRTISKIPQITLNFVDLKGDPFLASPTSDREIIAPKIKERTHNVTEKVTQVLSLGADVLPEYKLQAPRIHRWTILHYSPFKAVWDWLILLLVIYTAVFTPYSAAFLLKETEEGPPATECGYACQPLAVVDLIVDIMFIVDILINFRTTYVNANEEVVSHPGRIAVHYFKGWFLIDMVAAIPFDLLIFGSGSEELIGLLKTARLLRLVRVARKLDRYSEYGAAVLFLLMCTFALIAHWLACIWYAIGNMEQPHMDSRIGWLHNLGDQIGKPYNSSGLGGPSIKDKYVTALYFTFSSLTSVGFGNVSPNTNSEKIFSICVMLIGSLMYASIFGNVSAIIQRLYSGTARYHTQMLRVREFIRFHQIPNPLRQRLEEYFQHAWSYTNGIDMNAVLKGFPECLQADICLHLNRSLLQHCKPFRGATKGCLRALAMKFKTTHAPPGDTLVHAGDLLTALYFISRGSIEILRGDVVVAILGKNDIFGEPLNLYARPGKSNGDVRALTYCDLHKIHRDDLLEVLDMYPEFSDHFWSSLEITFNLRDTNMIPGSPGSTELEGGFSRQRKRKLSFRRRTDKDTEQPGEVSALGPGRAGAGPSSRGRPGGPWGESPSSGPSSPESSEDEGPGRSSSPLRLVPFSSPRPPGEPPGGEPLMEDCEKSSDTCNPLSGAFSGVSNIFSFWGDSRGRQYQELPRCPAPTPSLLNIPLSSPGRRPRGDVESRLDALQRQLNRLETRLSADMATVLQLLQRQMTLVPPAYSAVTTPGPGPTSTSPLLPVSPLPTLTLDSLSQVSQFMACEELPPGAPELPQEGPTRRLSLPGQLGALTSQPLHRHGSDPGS

[4] = Half life in human liver microsomes; assay type: ADME, Microsome
[5] = Volume of distribution at steady state in dog at 2 mg/kg, iv; assay type: ADME, organism-based, Canis lupus familiaris; design: dose 2 mg/kg, route intravenous; conditions: in vivo, read-out: Vdss
[6] = molecular target: T3, C-C chemokine receptor type 3 (Homo sapiens) (UniProt P51677); assay: Inhibition of CCR3 at 1 uM
T3 sequence (whole entry): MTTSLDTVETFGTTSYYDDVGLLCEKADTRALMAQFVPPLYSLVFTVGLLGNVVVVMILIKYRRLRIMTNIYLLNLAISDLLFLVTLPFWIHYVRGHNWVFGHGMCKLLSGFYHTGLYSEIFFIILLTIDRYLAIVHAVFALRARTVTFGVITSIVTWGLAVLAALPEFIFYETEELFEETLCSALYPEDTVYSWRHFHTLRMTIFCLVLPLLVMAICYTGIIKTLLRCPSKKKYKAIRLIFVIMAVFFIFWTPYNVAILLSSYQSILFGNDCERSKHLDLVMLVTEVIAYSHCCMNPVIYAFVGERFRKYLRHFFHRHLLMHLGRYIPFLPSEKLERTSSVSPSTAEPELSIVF
Procedure, shortened: (§1)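 Single-concentration screen at 1 μM against a broad panel of more than 50 targets (ion channels, transporters, chemokine receptors, other GPCRs), scored for significant inhibition.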

[7] = Induction of Cytochrome P450 up to 30 uM; assay type: ADME
[8] = Cmax in dog at 10 mg/kg, po; assay type: ADME, organism-based, Canis lupus familiaris; design: dose 10 mg/kg, route oral; conditions: in vivo
[9] = Tmax in rat at 10 mg/kg, po; assay type: ADME, organism-based; design: dose 10 mg/kg, route oral; conditions: in vivo
Procedure, shortened: (§2)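 Rats were dosed iv at 2 mg/kg and orally at 10 mg/kg. Plasma PK parameters derived: CL (L/h/kg), Vss (L/kg), t1/2 (h), Cmax (nM), Tmax (h), AUC (nM h) and oral F%.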

[10] = molecular target: C-C chemokine receptor type 5 (Homo sapiens) (UniProt P51681); assay: Inhibition of CCR5 at 1 uM
Sequence of C-C chemokine receptor type 5 (Homo sapiens) (P51681 whole entry, looked up): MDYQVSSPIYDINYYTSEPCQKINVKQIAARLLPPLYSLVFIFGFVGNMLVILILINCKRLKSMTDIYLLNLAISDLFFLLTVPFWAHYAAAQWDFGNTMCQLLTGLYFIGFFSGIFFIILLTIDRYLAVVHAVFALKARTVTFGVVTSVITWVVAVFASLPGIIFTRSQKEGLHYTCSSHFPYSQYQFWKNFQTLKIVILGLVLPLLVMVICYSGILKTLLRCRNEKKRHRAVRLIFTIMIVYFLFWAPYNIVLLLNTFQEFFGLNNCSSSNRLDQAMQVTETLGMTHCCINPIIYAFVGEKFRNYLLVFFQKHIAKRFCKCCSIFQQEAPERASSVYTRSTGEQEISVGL
Procedure, shortened: as §1

[11] = Cmax in rat at 10 mg/kg, po; assay type: ADME, organism-based; design: dose 10 mg/kg, route oral; conditions: in vivo
Procedure, shortened: as §2

[12] = Half life in dog at 2 mg/kg, iv; assay type: ADME, organism-based, Canis lupus familiaris; design: dose 2 mg/kg, route intravenous; conditions: in vivo
[13] = molecular target: T4, C-C chemokine receptor type 1 (Homo sapiens) (UniProt P32246); assay: Inhibition of CCR1 at 1 uM
T4 sequence (whole entry): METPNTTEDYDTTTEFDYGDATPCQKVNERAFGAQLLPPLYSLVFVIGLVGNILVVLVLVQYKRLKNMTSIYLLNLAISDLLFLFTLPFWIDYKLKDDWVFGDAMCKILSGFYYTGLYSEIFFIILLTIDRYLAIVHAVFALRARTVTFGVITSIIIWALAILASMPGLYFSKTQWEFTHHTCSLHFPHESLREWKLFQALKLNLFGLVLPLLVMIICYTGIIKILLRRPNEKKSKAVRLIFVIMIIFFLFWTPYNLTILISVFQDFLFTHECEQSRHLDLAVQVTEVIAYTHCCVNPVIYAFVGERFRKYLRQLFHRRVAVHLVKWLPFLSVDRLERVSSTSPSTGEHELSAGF
Procedure, shortened: as §1

[14] = molecular target: T5, C-X-C chemokine receptor type 5 (Homo sapiens) (UniProt P32302); assay: Inhibition of CXCR5 at 1 uM
T5 sequence (whole entry): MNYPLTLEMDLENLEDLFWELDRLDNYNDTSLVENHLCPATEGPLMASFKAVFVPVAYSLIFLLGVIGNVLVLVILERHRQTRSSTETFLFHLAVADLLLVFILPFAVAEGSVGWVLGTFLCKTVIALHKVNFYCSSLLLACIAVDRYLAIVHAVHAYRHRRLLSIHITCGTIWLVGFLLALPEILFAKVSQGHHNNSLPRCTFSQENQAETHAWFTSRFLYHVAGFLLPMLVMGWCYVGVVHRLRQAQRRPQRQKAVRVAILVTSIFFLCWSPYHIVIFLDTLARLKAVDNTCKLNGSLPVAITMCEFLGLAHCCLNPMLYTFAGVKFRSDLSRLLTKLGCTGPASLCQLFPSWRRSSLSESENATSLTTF
Procedure, shortened: as §1

[15] = Half life in dog at 10 mg/kg, po; assay type: ADME, organism-based, Canis lupus familiaris; design: dose 10 mg/kg, route oral; conditions: in vivo
[16] = molecular target: T6, C-C chemokine receptor type 2 (Mus musculus, UniProt P51683); assay: Binding affinity to mouse CCR2
T6 sequence (P51683 whole entry): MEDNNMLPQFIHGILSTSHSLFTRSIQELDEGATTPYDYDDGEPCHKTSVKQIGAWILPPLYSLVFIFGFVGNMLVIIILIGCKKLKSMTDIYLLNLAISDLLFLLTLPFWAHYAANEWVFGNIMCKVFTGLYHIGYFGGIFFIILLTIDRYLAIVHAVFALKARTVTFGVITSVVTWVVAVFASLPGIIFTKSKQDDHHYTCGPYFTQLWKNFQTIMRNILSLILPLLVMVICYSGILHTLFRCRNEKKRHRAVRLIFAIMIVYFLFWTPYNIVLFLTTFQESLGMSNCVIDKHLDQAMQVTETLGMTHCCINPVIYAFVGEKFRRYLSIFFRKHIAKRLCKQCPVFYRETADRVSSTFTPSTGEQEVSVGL
Procedure, shortened: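 Mouse CCR2 binding assay, with affinity reported as IC50.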

[17] = Fraction unbound in human serum; assay type: ADME, cell-free
Rattus norvegicus [18] = assay: Oral bioavailability in rat at 10 mg/kg; assay type: ADME, organism-based; conditions: in vivo
Procedure, shortened: as §2

[19] = Half life in rat at 10 mg/kg, po; assay type: ADME, organism-based; design: dose 10 mg/kg, route oral; conditions: in vivo
Procedure, shortened: as §2

Cytochrome P450 1A2 = molecular target: T7, Cytochrome P450 1A2 (Homo sapiens, UniProt P05177); assay: Inhibition of CYP1A2; assay type: ADME
T7 sequence (P05177 whole entry): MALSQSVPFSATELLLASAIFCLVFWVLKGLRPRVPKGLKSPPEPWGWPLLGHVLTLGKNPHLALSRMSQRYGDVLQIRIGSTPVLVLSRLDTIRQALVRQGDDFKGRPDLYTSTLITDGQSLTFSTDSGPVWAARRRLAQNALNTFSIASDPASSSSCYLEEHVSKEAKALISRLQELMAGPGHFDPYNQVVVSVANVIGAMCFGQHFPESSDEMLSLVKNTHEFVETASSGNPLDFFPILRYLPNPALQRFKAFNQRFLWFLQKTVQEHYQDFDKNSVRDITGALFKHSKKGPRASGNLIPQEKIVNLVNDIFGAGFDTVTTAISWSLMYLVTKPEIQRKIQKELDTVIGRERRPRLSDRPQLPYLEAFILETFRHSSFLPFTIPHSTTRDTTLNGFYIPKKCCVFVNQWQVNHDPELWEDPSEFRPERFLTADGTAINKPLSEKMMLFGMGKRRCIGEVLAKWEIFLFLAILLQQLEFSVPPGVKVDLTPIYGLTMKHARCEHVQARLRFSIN

Cytochrome P450 2C19 = Cytochrome P450 2C19 (Homo sapiens, UniProt P33261); assay: Inhibition of CYP2C19; assay type: ADME
Sequence of Cytochrome P450 2C19 (P33261 whole entry): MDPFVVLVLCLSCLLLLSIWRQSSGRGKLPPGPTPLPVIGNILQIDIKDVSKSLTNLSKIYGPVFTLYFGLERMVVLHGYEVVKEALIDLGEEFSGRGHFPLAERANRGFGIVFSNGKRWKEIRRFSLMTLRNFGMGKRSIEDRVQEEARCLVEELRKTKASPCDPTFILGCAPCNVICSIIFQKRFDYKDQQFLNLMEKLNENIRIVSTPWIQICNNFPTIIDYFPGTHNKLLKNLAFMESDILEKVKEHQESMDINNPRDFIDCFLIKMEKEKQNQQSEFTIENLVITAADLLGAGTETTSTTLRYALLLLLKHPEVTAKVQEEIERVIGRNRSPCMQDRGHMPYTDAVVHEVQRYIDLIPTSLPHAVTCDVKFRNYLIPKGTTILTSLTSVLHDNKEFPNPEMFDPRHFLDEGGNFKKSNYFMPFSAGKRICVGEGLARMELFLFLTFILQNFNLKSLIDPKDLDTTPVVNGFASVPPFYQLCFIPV

Rattus norvegicus [20] = assay: Half life in rat at 2 mg/kg, iv; assay type: ADME, organism-based; design: dose 2 mg/kg, route intravenous; conditions: in vivo
Procedure, shortened: as §2

hERG (KCNH2) = hERG (KCNH2) (Homo sapiens, UniProt Q12809); assay: Inhibition of human ERG at 10 uM by patch clamp assay
Sequence of hERG (KCNH2) (Q12809 whole entry): as the sequence (Q12809 whole entry) above

Rattus norvegicus [21] = assay: Clearance in rat at 2 mg/kg, iv; assay type: ADME, organism-based; design: dose 2 mg/kg, route intravenous; conditions: in vivo
Procedure, shortened: as §2

Rattus norvegicus [22] = assay: AUC in rat at 10 mg/kg, po; assay type: ADME, organism-based, Plasma; design: dose 10 mg/kg, route oral; conditions: in vivo
Procedure, shortened: as §2

Cytochrome P450 2C9 = Cytochrome P450 2C9 (Homo sapiens, UniProt P11712); assay: Inhibition of CYP2C9; assay type: ADME
Sequence of Cytochrome P450 2C9 (P11712 whole entry): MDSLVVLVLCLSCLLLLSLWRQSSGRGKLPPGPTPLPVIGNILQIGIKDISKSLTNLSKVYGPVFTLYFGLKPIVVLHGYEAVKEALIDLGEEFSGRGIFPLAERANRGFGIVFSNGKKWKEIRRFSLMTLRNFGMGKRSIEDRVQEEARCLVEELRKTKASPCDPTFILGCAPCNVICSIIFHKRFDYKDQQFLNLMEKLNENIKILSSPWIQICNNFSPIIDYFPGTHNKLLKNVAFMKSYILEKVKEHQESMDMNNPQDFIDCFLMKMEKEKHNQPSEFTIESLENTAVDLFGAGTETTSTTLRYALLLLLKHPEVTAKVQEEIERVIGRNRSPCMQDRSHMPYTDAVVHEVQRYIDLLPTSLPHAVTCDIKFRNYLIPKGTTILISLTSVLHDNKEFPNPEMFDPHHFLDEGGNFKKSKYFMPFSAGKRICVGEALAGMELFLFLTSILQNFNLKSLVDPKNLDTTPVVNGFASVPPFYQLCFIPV

[23] = molecular target: T8, C-X-C chemokine receptor type 3 (Homo sapiens) (UniProt P49682); assay: Inhibition of CXCR3 at 1 uM
T8 sequence (whole entry): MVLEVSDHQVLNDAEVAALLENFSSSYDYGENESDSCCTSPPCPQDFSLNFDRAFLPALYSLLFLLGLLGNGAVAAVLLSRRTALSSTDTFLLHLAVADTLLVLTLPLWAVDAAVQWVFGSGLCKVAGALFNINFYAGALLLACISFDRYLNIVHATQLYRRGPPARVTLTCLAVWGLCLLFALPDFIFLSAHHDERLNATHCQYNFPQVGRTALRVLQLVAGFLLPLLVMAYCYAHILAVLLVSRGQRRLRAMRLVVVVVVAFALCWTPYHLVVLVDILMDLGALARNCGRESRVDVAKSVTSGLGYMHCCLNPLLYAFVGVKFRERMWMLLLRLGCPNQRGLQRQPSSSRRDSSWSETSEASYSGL
Procedure, shortened: as §1

[24] = Tmax in dog at 10 mg/kg, po; assay type: ADME, organism-based, Canis lupus familiaris; design: dose 10 mg/kg, route oral; conditions: in vivo
[25] = molecular target: T2, Voltage-gated inwardly rectifying potassium channel KCNH2; assay: Inhibition of human ERG by patch clamp assay
[26] = Oral bioavailability in dog at 10 mg/kg; assay type: ADME, organism-based, Canis lupus familiaris; conditions: in vivo
Cytochrome P450 2D6 = Cytochrome P450 2D6 (Homo sapiens, UniProt P10635); assay: Inhibition of CYP2D6; assay type: ADME
Sequence of Cytochrome P450 2D6 (P10635 whole entry): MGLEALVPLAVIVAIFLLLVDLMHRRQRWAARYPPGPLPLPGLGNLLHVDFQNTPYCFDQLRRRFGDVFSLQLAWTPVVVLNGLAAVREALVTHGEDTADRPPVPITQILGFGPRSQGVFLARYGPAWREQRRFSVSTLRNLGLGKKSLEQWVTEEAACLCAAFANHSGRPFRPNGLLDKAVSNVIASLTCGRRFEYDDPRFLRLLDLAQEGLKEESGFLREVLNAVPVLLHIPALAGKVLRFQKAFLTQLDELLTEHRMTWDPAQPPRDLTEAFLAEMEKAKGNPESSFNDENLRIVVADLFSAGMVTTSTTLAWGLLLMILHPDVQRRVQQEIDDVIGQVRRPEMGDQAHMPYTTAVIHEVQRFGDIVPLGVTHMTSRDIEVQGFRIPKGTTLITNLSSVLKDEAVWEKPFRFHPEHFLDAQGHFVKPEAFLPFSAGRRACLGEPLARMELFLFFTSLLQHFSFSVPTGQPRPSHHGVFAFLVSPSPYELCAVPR

[27] = Drug metabolism in human S9 fraction assessed as glutathione adduct formation in the absence of NADPH; assay type: ADME, subcellular
Procedure, shortened: (§3)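 Test agent incubated with human liver S9 fraction plus glutathione as cofactor, run both with and without NADPH. Read-out was detection of glutathione adducts.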

[28] = molecular target: T9, C-C chemokine receptor type 2 (Rattus norvegicus, UniProt O55193); assay: Binding affinity to rat CCR2
T9 sequence (O55193 whole entry): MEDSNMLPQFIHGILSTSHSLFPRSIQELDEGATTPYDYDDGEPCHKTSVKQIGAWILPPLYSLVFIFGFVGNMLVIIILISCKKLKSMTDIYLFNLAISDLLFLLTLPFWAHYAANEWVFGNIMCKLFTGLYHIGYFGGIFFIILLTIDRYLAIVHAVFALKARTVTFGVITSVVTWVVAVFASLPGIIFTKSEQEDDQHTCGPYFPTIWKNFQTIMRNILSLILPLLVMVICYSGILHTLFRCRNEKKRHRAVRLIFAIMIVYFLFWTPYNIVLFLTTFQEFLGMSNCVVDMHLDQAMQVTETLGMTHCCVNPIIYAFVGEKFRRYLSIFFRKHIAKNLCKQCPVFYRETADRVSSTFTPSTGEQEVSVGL

[29] = Permeability across human Caco2 cells; assay type: ADME, cell-based; conditions: Caco-2, read-out: permeability
[30] = molecular target: T6, C-C chemokine receptor type 2; assay: Antagonist activity at mouse CCR2; assay type: functional
Procedure, shortened: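 Read-out was antagonism of CCR2-mediated chemotaxis in a mouse chemotaxis assay, with activity reported as IC50.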

[31] = molecular target: T9, C-C chemokine receptor type 2; assay: Antagonist activity at rat CCR2; assay type: functional
[32] = Clearance in dog at 2 mg/kg, iv; assay type: ADME, organism-based, Canis lupus familiaris; design: dose 2 mg/kg, route intravenous; conditions: in vivo
[33] = AUC in dog at 10 mg/kg, po; assay type: ADME, organism-based, Canis lupus familiaris; design: dose 10 mg/kg, route oral; conditions: plasma
[34] = Drug metabolism in human S9 fraction assessed as glutathione adduct formation in the presence of NADPH; assay type: ADME, subcellular
Procedure, shortened: as §3

T1 sequence (P41597 whole entry): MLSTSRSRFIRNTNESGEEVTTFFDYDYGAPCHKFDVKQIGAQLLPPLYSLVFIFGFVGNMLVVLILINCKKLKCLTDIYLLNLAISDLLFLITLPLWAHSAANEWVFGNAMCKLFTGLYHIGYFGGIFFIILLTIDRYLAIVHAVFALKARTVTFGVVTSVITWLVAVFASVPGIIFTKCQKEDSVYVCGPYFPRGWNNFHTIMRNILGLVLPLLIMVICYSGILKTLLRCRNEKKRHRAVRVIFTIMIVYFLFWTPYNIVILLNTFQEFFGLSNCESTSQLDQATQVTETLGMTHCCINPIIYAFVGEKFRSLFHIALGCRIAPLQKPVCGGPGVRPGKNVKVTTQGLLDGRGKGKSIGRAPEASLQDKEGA

IC50 [1]: 3.3 nM
IC50 [2]: 33 nM
Structure (SMILES): O=C(N1CC[C@H](N[C@H]2CC[C@@](O)(c3ccc(-c4ncccn4)cn3)CC2)C1)C1(O)CCN(c2cc(C(F)(F)F)ccn2)CC1
IC50 [3]: > 30000 nM

half-life [4]: 1.48 h
Vd [5]: 0.62 L/kg
inhibition [6]: inactive
Activity [7]: Not Active
Cmax [8]: 20 µM
Tmax [9]: 1.2 h
inhibition [10]: inactive
Cmax [11]: 0.61 µM
half-life [12]: 2.4 h
inhibition [13]: inactive
inhibition [14]: inactive
half-life [15]: 3.2 h
IC50 [16]: 17 nM
fraction unbound [17]: 0.23
F (Rattus norvegicus [18]): 78%
half-life [19]: 2.5 h
IC50 (Cytochrome P450 1A2): > 30000 nM
IC50 (Cytochrome P450 2C19): > 30000 nM
t1/2 (Rattus norvegicus [20]): 2.5 h
CL (Rattus norvegicus [21]): 23.5 mL/min/kg
AUC (Rattus norvegicus [22]): 2.723 µM·h
IC50 (Cytochrome P450 2C9): > 30000 nM
inhibition [23]: inactive
Tmax [24]: 0.25 h
bioavailability [26]: 78%
IC50 (Cytochrome P450 2D6): > 30000 nM
Drug metabolism [27]: Not Active
IC50 [28]: 13 nM
Papp [29]: 3.1 ×10⁻⁶ cm/s
IC50 [30]: 16 nM
IC50 [31]: 2.8 nM
clearance [32]: 7.67 mL/min/kg
AUC [33]: 35.6 µM·h
Drug metabolism [34]: Not Active
Structure (SMILES): O=C(NCC(=O)N1CC[C@H](N[C@H]2CC[C@@](O)(c3ccc(-c4ncccn4)cn3)CC2)C1)c1cccc(C(F)(F)F)c1 [PF-4136309]
inhibition at 10 µM (hERG (KCNH2)): 35%
IC50 [3]: > 30000 nM
IC50 [25]: 20000 nM

The remaining lines, values behind:

Structure (SMILES): O=C(C1CCN(c2nccc(C(F)(F)F)n2)CC1)N1CC[C@H](N[C@H]2CC[C@@](O)(c3ccc(-c4ncccn4)cn3)CC2)C1
IC50 [1]: 5.4 nM
IC50 [2]: 29 nM

Structure (SMILES): O=C(C1CCN(c2cc(C(F)(F)F)ncn2)CC1)N1CC[C@H](N[C@H]2CC[C@@](O)(c3ccc(-c4ncccn4)cn3)CC2)C1
IC50 [1]: 10 nM
IC50 [3]: > 30000 nM
IC50 [2]: 40 nM

Structure (SMILES): N#Cc1ccnc(N2CCC(C(=O)N3CC[C@H](N[C@H]4CC[C@@](O)(c5ccc(-c6ncccn6)cn5)CC4)C3)CC2)c1
IC50 [1]: 11 nM
IC50 [2]: 33 nM
